Assay results: ChEMBL document CHEMBL4477213, “Discovery and Optimization of Quinazolinone-pyrrolopyrrolones as Potent and Orally Bioavailable Pan-Pim Kinase Inhibitors” (J Med Chem, 2016)
Values after ≈ are worked out from the molar mass of the structure shown.

Key:
[1] = Aqueous solubility of the compound in PBS at pH 7.4 after 1 hr by LC/MS analysis; assay type: physicochemical
Outline: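 The compound was dried down from DMSO and taken up in 1x PBS (pH 7.4) or FaSIF (pH 6.8). Samples were shaken 1 h, equilibrated at RT for 72 h, then centrifuged.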

[2] = Intrinsic clearance in rat liver microsomes at 1 uM after 30 mins in presence of NADPH; assay type: ADME, Microsome; conditions: read-out: CLH
[3] = Half life in rat at 2 mg/kg, iv or 5 mg/kg, po; assay type: ADME, organism-based; conditions: in vivo
[4] = Clearance in dog at 0.3 mg/kg, iv; assay type: ADME, organism-based, Canis lupus familiaris; conditions: in vivo
[5] = Clearance in rat at 2 mg/kg, iv; assay type: ADME, organism-based; conditions: in vivo
[6] = Intrinsic clearance in human liver microsomes at 1 uM after 30 mins in presence of NADPH; assay type: ADME, Microsome; conditions: read-out: CLH
[7] = Volume of distribution at steady state in dog at 0.3 mg/kg, iv; assay type: ADME, organism-based, Canis lupus familiaris; conditions: in vivo; for Vd: read-out: Vdss
[8] = Volume of distribution at steady state in rat at 2 mg/kg, iv or 5 mg/kg, po; assay type: ADME, organism-based; conditions: in vivo, read-out: Vdss
[9] = Intrinsic clearance in dog liver microsomes at 1 uM after 30 mins in presence of NADPH; assay type: ADME, Canis lupus familiaris, Microsome; conditions: read-out: CLH
Outline: (§1)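 Parent compound at 1 µM was incubated with liver microsomes (rat or dog, 0.25 mg/mL) in 66.7 mM potassium phosphate, pH 7.4, with 1 mM NADPH at 37 °C for 30 min.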

[10] = Half life in dog at 0.3 mg/kg, iv; assay type: ADME, organism-based, Canis lupus familiaris; conditions: in vivo
[11] = Drug metabolism in dog hepatocytes assessed as hydroxylation on the quinoxaline bicycle; assay type: ADME, cell-based, Canis lupus familiaris, Hepatocyte
[12] = Oral bioavailability in rat at 5 mg/kg; assay type: ADME, organism-based; conditions: in vivo
[13] = Aqueous solubility of the compound in FaSIF at pH 6.8 after 1 hr by LC/MS analysis
[14] = target: Serine/threonine-protein kinase pim-1 (Homo sapiens, UniProt P11309)
Chain of Serine/threonine-protein kinase pim-1 (P11309 whole entry): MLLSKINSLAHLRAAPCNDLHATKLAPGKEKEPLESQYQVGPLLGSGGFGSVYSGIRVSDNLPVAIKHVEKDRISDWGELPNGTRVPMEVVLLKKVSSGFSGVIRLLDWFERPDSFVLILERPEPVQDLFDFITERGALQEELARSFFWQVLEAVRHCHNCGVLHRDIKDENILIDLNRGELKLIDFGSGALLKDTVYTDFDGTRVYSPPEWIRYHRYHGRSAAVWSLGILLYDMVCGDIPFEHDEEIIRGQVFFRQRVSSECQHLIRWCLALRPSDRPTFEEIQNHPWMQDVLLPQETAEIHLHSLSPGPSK

[15] = target: Serine/threonine-protein kinase PIM (Homo sapiens, UniProt P11309+Q9P1W9+Q86V86); conditions: kms-12-bm
[16] = target: Serine/threonine-protein kinase pim-2 (Homo sapiens, UniProt Q9P1W9); experiment: Inhibition of full length recombinant Pim-2 (unknown origin) assessed as reduction in phosphorylation of biotinylated-BAD peptide at Serine 112 residue preincubated for 30 mins followed by substrate addition for 1 hr by HTRF assay
Chain of Serine/threonine-protein kinase pim-2 (Q9P1W9 whole entry): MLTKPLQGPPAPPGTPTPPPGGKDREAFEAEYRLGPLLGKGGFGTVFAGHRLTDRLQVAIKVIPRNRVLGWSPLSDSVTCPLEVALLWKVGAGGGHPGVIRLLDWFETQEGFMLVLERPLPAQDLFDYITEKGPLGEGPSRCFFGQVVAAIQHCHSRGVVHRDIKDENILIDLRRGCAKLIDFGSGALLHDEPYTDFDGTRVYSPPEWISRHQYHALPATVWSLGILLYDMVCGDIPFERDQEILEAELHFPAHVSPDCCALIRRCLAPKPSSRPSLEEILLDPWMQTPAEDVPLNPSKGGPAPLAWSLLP

[17] = Drug level in dog liver microsomes treated with 2-(3-(tert-butylamino)-6-fluoro-2-methylquinoxalin-5-yl)-6,7-dihydro-1H-pyrrolo[3,2-c]pyridin-4(5H)-one; assay type: ADME, Canis lupus familiaris, Microsome; outline: as §1
[18] = Fraction unbound in rat plasma at 5 uM by rapid equilibrium dialysis; assay type: ADME, cell-free
[19] = Apparent permeability in pig LLC-PK1 cells; assay type: ADME, cell-based, Sus scrofa
[20] = Drug level in rat liver microsomes treated with 2-(3-(tert-butylamino)-6-fluoro-2-methylquinoxalin-5-yl)-6,7-dihydro-1H-pyrrolo[3,2-c]pyridin-4(5H)-one; assay type: ADME, Microsome; outline: as §1
Homo sapiens = organism: Homo sapiens; experiment: Ratio of IC50 for pan Pim in human KMS-12-BM cells to IC50 for full length recombinant Pim-2 (unknown origin); assay type: cell-based
Outline: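 Enzyme step: full-length recombinant human Pim-2 phosphorylating a BAD peptide at Ser112. The shift is the ratio of the cellular potency to the enzymatic potency.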

[21] = Drug metabolism in rat liver microsomes assessed as hydroxylation of t-butyl group measured as 2-(6-fluoro-3-(1-hydroxy-2-methylpropan-2-ylamino)-2-methylquinoxalin-5-yl)-6,7-dihydro-1H-pyrrolo[3,2-c]pyridin-4(5H)-one formation; assay type: ADME, Microsome
[22] = Fraction unbound in dog plasma by rapid equilibrium dialysis; assay type: ADME, cell-free, Canis lupus familiaris
KMS-12-BM = experiment: Antitumor activity against human KMS-12-BM cells xenografted in SCID-bg mouse assessed as tumor growth inhibition at 50 mg/kg, po qd measured twice per week; assay type: functional; conditions: read-out: TGI
[23] = Unbound clearance in iv dosed rat; assay type: ADME, organism-based; conditions: in vivo
Outline: (§2)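 Unbound plasma fraction (fu) measured by rapid equilibrium dialysis in rat or dog plasma; unbound clearance CLu calculated from IV clearance and fu.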

[24] = Intrinsic clearance in dog hepatocytes assessed per 10^6 cells; assay type: ADME, cell-based, Canis lupus familiaris, Hepatocyte; conditions: read-out: CLH
[25] = Unbound clearance in iv dosed dog; assay type: ADME, organism-based, Canis lupus familiaris; conditions: in vivo; outline: as §2
[26] = Intrinsic clearance in rat hepatocytes assessed per 10^6 cells; assay type: ADME, cell-based, Hepatocyte; conditions: read-out: CLH
[27] = Drug metabolism in dog liver microsomes assessed as dehydrogenation of 6,7-dihydro-1H-pyrrolo[3,2-c]pyridin-4(5H)-one measured as 2-(3-(tert-butylamino)-6-fluoro-2-methylquinoxalin-5-yl)-1H-pyrrolo[3,2-c]pyridin-4(5H)-one formation; assay type: ADME, Canis lupus familiaris, Microsome

| Structure (SMILES) | microsomal CLint at 1 µM [2] [µL/min/mg] | half-life [3] [min] | clearance [5] [mL/min/kg] | microsomal CLint at 1 µM [6] [µL/min/mg] | Vd [8] [L/kg] | bioavailability [12] [%] | solubility at 1 h [13] [µM] | IC50 [14] [nM] | IC50 [15] [nM] | IC50 [16] [nM] | further results |
| --- | --- | --- | --- | --- | --- | --- | --- | --- | --- | --- | --- |
| Cc1nc2cccc(-c3cc4c([nH]3)[C@@H](C)NC4=O)c2nc1NC(C)(C)C | 50 | 180 | 8.33 | 37 | 1.3 | 62 | 245 (≈ 85.6 µg/mL) | – | – | – | solubility at 1 h [1]: 99 µM (≈ 34.6 µg/mL); clearance [4]: 26.7 mL/min/kg; Vd [7]: 1.7 L/kg; microsomal CLint at 1 µM [9]: 88 µL/min/mg; half-life [10]: 36 min; Drug metabolism [11]: Metabolite_Detected |
| C[C@H]1NC(=O)c2cc(-c3cccc4c(=O)n(C)c(N(C)C(C)(C)C)nc34)[nH]c21 | – | – | – | – | – | – | 122 (≈ 46.3 µg/mL) | 1.5 | 167 | 1 | solubility at 1 h [1]: 61 µM (≈ 23.1 µg/mL) |
| Cc1nc2cccc(-c3cc4c([nH]3)CCNC4=O)c2nc1NC(C)(C)C | 86 | 282 | 11.7 | 70 | 4.2 | 6 | – | 0.8 | 110 | 0.6 | – |
| Cc1nc2cccc(-c3cc4c([nH]3)CNC4=O)c2nc1NC(C)(C)C | 96 | 102 | 26.7 | 45 | 2.3 | 36 | – | – | 44 | 0.9 | – |
| C[C@H]1NC(=O)c2cc(-c3cccc4c(=O)n(C)c(N5CCCC5(C)C)nc34)[nH]c21 | – | – | – | – | – | – | 35 (≈ 13.7 µg/mL) | 0.9 | 88 | 0.6 | solubility at 1 h [1]: 20 µM (≈ 7.83 µg/mL) |
| Cc1nc2cccc(-c3cc4c(s3)CNC4=O)c2nc1NC(C)(C)C | 326 | – | – | 102 | – | – | – | 6.4 | 2870 | 6.8 | – |
| Cc1nc2cccc(-c3cc4c([nH]3)[C@@H](CCN)NC4=O)c2nc1NC(C)(C)C | < 14 | 1050 | 23.3 | < 14 | 21.2 | < 1 | – | 0.6 | 22 | 0.3 | – |
| Cc1nc2cccc(-c3cc4n(c3)CCNC4=O)c2nc1NC(C)(C)C | 205 | – | – | 85 | – | – | – | 6.6 | 4560 | 6.1 | – |
| Cc1nc2ccc(F)c(-c3cc4c([nH]3)[C@@H](C)NC4=O)c2nc1NC(C)(C)C | 52 | 174 | 8.33 | 35 | 1.6 | 54 | – | – | – | – | clearance [4]: 25 mL/min/kg; Vd [7]: 1.7 L/kg; microsomal CLint at 1 µM [9]: 105 µL/min/mg; half-life [10]: 66 min |
| Cc1nc2cccc(-c3cc4c([nH]3)CCCNC4=O)c2nc1NC(C)(C)C | 169 | – | – | 67 | – | – | – | – | – | – | – |
| Cc1nc2ccc(F)c(-c3cc4c(=O)[nH]ccc4[nH]3)c2nc1NC(C)(C)C | – | – | – | – | – | – | – | 0.2 | 148 | 0.1 | Drug metabolism [17]: Metabolite_Detected |
| Cc1nc2cccc(-c3cc4c([nH]3)C3(CC3)NC4=O)c2nc1NC(C)(C)C | 52 | 270 | 10 | 35 | 1.3 | 100 | – | 0.4 | 78 | 0.5 | – |
| Cc1c(NC(C)(C)C)nc2c(-c3cc4c([nH]3)[C@@H](C)NC4=O)cccn2c1=O | – | – | – | – | – | – | – | 3.1 | > 2000 | 2.1 | – |
| C[C@H]1NC(=O)c2cc(-c3nccc4c(=O)n(C)c(NC(C)(C)C)nc34)[nH]c21 | – | – | – | – | – | – | – | 4.5 | 1642 | 7.4 | – |
| C[C@H]1NC(=O)c2cc(-c3c(F)ccc4c(=O)n(C)c(NC(C)(C)C)nc34)[nH]c21 | 16 | 258 | 6.67 | < 14 | 1.4 | 10 | 23 (≈ 8.82 µg/mL) | – | – | – | solubility at 1 h [1]: 14 µM (≈ 5.37 µg/mL); fraction unbound at 5 µM [18]: 0.062; Papp [19]: 16 ×10⁻⁶ cm/s |
| Cc1nc2ccc(F)c(-c3cc4c([nH]3)CCNC4=O)c2nc1NC(C)(C)CO | – | – | – | – | – | – | – | 0.9 | 143 | 0.3 | Drug metabolism [20]: Metabolite_Detected |
| C[C@H]1NC(=O)c2cc(-c3cccc4c(=O)n(C)c(CC(C)(C)C)nc34)[nH]c21 | – | – | – | – | – | – | 9 (≈ 3.28 µg/mL) | 7.3 | 5960 | 4.9 | Ratio IC50 (Homo sapiens): > 1000 |
| Cc1nc2cccc3c2nc1N[C@H](C)/C=C\C[C@H]1CNC(=O)c2cc-3[nH]c21 | – | – | – | – | – | – | 295 (≈ 106 µg/mL) | – | – | – | – |
| C[C@H]1NC(=O)c2cc(-c3cccc4c(=O)n(C)c(NC(C)(C)CO)nc34)[nH]c21 | – | – | – | – | – | – | 134 (≈ 51.1 µg/mL) | 0.7 | 127 | 0.9 | solubility at 1 h [1]: 101 µM (≈ 38.5 µg/mL) |
| Cc1nc2cccc(-c3cc4c([nH]3)[C@H](C)NC4=O)c2nc1NC(C)(C)C | 130 | – | – | 89 | – | – | – | – | – | – | – |
| Cc1nc2cccc(-c3[nH]c4c(c3Cl)C(=O)N[C@@H]4C)c2nc1NC(C)(C)C | 143 | – | – | 111 | – | – | – | – | – | – | – |
| Cc1nc2cccc(-c3cc4c(s3)C(=O)NC4)c2nc1NC(C)(C)C | 373 | – | – | 104 | – | – | – | 2.5 | 1380 | 2.5 | – |
| Cc1nc2ccc(F)c(-c3cc4c([nH]3)CCNC4=O)c2nc1NC(C)(C)C | 189 | 210 | 6.67 | 66 | 1 | 37 | – | 0.3 | 23 | 0.3 | Drug metabolism [21]: Metabolite_Detected; fraction unbound [22]: 0.06; inhibition in vivo at 50 mg/kg (KMS-12-BM): 78%; CL [4]: 3.4 L/h/kg; CL free [23]: 23.5 L/h/kg; fraction unbound at 5 µM [18]: 0.017; Vdss [7]: 8.7 L/kg; microsomal CLint at 1 µM [9]: 203 µL/min/mg; hepatocyte CLint [24]: 32 µL/min/1e6 cells; CL free [25]: 56.6 L/h/kg; hepatocyte CLint [26]: 39 µL/min/1e6 cells; t1/2 [10]: 36 min; Drug metabolism [27]: Metabolite_Detected |
| C[C@H]1NC(=O)c2cc(-c3cccc4c3N=C(NC(C)(C)C)N(C)S4(=O)=O)[nH]c21 | – | – | – | – | – | – | – | 6.5 | 1142 | 5.2 | – |
| C[C@H]1NC(=O)c2cc(-c3cccc4c(=O)n(C)c(NC5(C)CC5)nc34)[nH]c21 | – | – | – | – | 1.9 | 5 | 344 (≈ 125 µg/mL) | – | – | – | solubility at 1 h [1]: 56 µM (≈ 20.4 µg/mL); Papp [19]: 29 ×10⁻⁶ cm/s |
| Cc1nc2cccc(-c3cc4c([nH]3)C3(CCOCC3)NC4=O)c2nc1NC(C)(C)C | 45 | – | – | < 14 | – | – | – | 44 | 5760 | 117 | – |
